{"source": "ChEMBL document CHEMBL2176968", "about": "“Identification of less lipophilic riminophenazine derivatives for the treatment of drug-resistant tuberculosis” (J Med Chem, 2012)", "key": {"Mus musculus": {"tested_on": "Mus musculus", "experiment": "Acute toxicity in mouse assessed as survival at 500 mg/kg, po measured for 7 days", "type": "organism-based", "parameters": "dose 500 mg/kg, route oral", "conditions": "in vivo, 168 h", "outline": "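Mice given one oral dose of 500 mg/kg, then observed for 7 days. The number of surviving mice was recorded.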"}, "[1]": {"experiment": "Selectivity index, ratio of IC50 for african green monkey Vero cells to MIC for Mycobacterium tuberculosis H37Rv ATCC 27294", "type": "functional"}, "[2]": {"experiment": "Cmax in BALB/c mouse at 20 mg/kg, po", "type": "ADME, organism-based", "parameters": "dose 20 mg/kg, route oral", "conditions": "in vivo"}, "[3]": {"experiment": "Half life in BALB/c mouse at 20 mg/kg, po", "type": "ADME, organism-based", "parameters": "dose 20 mg/kg, route oral", "conditions": "in vivo"}, "[4]": {"experiment": "AUC (0 to 24 hrs) in BALB/c mouse at 20 mg/kg, po", "type": "ADME, organism-based", "parameters": "time < 24 hr, dose 20 mg/kg, route oral", "conditions": "plasma"}, "[5]": {"experiment": "Aqueous solubility of the compound in 100 ml buffer solution at pH 1.0", "type": "physicochemical", "outline": "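Solubility was measured in pH 1 buffer and reported in g/100 mL.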"}, "Vero": {"tested_on": "Vero", "experiment": "Cytotoxicity against african green monkey Vero cells after 48 hrs by MTT assay", "type": "cell-based", "conditions": "Chlorocebus sabaeus", "outline": "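Vero cells were exposed to compound. The IC50 was taken as the concentration inhibiting 50% of growth relative to an untreated control.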"}, "[6]": {"experiment": "Octanol-water partition coefficient, log P of the compound", "type": "physicochemical"}, "[7]": {"tested_on": "Mycobacterium tuberculosis", "experiment": "Antimycobacterial activity against Mycobacterium tuberculosis H37Rv ATCC 27294 after 7 days by microplate Alamar blue assay", "type": "functional", "conditions": "H37Rv ATCC 27294, 168 h", "outline": "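Run in 96-well plates against M. tuberculosis H37Rv using the Alamar Blue read-out. The MIC was taken as the lowest concentration giving >90% growth inhibition.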"}}, "data": [{"smiles": "COc1ncccc1Nc1cc2nc3ccccc3n(-c3ccc(F)cc3)c-2c/c1=N\\C(C)C", "values": [{"measurement": "Activity", "setting": "Mus musculus", "value": "Non-toxic"}, {"measurement": "Selectivity Index", "setting": "[1]", "value": 2133}, {"measurement": "Cmax", "setting": "[2]", "value": 3.02, "unit": "µg/mL"}, {"measurement": "half-life", "setting": "[3]", "value": 17.5, "unit": "h"}, {"measurement": "AUC(0-t) at 24 h", "setting": "[4]", "value": 52.4, "unit": "µg·h/mL"}, {"measurement": "solubility", "setting": "[5]", "value": 0.7, "unit": "g"}, {"measurement": "IC50", "setting": "Vero", "value": "> 64", "unit": "mg/L"}, {"measurement": "logP", "setting": "[6]", "value": 4.07}, {"measurement": "MIC", "setting": "[7]", "value": 0.03, "unit": "mg/L"}]}]}
